# In ChEMBL document CHEMBL1128745 (J Med Chem, 1995):
# Columns and labels:
# [1] = biological target: T1, Type-2 angiotensin II receptor (Rattus norvegicus, UniProt P35351); test: Inhibition of [125I]-[Sar1,Ile8]Ang II binding at rat angiotensin II (type 2) receptor.
# T1 sequence (P35351 whole entry): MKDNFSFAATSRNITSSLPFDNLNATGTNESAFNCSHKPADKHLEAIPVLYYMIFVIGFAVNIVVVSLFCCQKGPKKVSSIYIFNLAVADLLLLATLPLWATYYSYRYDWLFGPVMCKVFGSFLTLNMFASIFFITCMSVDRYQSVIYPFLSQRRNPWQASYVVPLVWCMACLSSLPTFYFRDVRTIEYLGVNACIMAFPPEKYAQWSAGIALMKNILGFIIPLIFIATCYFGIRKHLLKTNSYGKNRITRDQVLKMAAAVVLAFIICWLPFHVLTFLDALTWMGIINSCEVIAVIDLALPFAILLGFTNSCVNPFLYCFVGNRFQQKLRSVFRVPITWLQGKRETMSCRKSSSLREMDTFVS
# Outline: (§1)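 AT2 binding uses rat isolated adrenal membrane homogenates with 10^-6 M losartan present. [125I][Sar1,Ile8]Ang II is the radioligand, and IC50 is 50% displacement of total specifically bound label. Duplicate determinations include DuP 753 and saralasin as internal standards. Intraassay variability 5%, interassay 20%.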
# Rattus norvegicus = test: Effective dose to lower blood pressure by 30 mmHg in renal hypertensive rats on peroral administration.; format: functional; conditions: po
# Outline: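 Conscious renal artery-ligated hypertensive rats were dosed orally; vehicle was 0.05 mg/mL Na2CO3 in 0.5% methocel. Mean arterial pressure was monitored, n=6-9 per group. ED30 is the dose that lowers blood pressure by 30 mmHg.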
# [2] = biological target: T2, Angiotensin II receptor (AT-1) type-1 (Rattus norvegicus, UniProt P29089+P25095); test: Inhibition of [125I]-[Sar1,Ile8]Ang II binding at rat angiotensin II (type 1) receptor.; format: protein assay
# T2 sequence (P29089 whole entry): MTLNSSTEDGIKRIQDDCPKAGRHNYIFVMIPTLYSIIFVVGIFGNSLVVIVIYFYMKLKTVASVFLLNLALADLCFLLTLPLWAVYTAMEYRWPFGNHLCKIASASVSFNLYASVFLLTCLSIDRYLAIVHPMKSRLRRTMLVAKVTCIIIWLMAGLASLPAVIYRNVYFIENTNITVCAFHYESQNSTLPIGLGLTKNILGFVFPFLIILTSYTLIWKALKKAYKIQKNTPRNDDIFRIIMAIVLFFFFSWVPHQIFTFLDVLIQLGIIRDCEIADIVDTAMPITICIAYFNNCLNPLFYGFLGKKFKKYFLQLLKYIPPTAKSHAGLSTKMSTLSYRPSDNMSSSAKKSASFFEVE
# T2 sequence (P25095 whole entry): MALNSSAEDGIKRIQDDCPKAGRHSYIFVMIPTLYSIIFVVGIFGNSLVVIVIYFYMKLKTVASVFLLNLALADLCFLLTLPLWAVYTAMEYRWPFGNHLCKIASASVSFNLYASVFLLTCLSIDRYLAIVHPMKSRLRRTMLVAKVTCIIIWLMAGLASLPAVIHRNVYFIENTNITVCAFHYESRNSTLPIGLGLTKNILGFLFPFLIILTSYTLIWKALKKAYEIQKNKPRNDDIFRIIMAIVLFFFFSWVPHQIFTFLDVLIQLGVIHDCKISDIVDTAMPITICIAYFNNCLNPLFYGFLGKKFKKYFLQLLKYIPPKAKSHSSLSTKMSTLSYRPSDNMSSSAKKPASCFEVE
# Outline: (§2)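 Rat isolated adrenal membrane homogenates with 10^-6 M PD123177 present to isolate the AT1 site. Radioligand is [125I][Sar1,Ile8]Ang II. IC50 is the concentration giving 50% displacement of total specifically bound radioligand. Run in duplicate against DuP 753 and saralasin as internal standards. Intraassay variability 5%, interassay 20%.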
# [3] = biological target: T3, Angiotensin II receptor (Rattus norvegicus) (UniProt P29089+P25095+P35351); test: Ratio of IC50 at Angiotensin II type 1 and angiotensin II type 2 receptors; format: protein assay
# Outline: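 AT2 IC50 divided by AT1 IC50. Both come from [125I][Sar1,Ile8]Ang II displacement on rat adrenal membrane homogenates, with 10^-6 M losartan (AT2) or 10^-6 M PD123177 (AT1) present. Each was run in duplicate.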
# [4] = biological target: T2, Angiotensin II receptor (AT-1) type-1; test: Inhibitory concentration against Angiotensin II receptor type 1 with [125I]-[Sar1,Ile8]Ang II; format: protein assay; outline: as §2
# [5] = biological target: T1, Type-2 angiotensin II receptor; test: Inhibitory concentration against Angiotensin II receptor type 2 with [125I]-[Sar1,Ile8]Ang II; outline: as §1
# [6] = biological target: T3, Angiotensin II receptor (Rattus norvegicus); test: Relative inhibition of angiotensin II type 2 and angiotension II type 1 receptors in modified assay; format: protein assay
# Outline: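 Rat adrenal membrane homogenates with [125I][Sar1,Ile8]Ang II as radioligand. AT1 sites were measured with 10^-6 M PD123177 present and AT2 sites with 10^-6 M losartan present. IC50 is the concentration giving 50% displacement of specifically bound radioligand, run in duplicate against DuP 753 and saralasin standards. Intra-assay variability was 5% and inter-assay 20%. The value is the AT2 IC50 divided by the AT1 IC50.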
# [7] = biological target: T3, Angiotensin II receptor (Rattus norvegicus); test: Relative inhibition of angiotensin II receptor types 1 and 2; format: protein assay
SMILES,IC50 [1] [nM],ED30 (Rattus norvegicus) [mg/kg],IC50 [2] [nM],IC50 ratio [3],IC50 [4] [nM],IC50 [5] [nM],IC50 ratio [6],IC50 ratio [7]
CCCCOC(=O)NS(=O)(=O)c1ccccc1-c1ccc(Cn2c(CCC)nc(CC)c2C(=O)CCN(C(=O)CCC)c2ccccc2)c(F)c1,0.15,1.5,0.2,0.75,,,,
CCCC(=O)N(CCC(=O)c1c(CC)nc(CCC)n1Cc1ccc(-c2ccccc2S(=O)(=O)NC(=O)OCCC(C)C)cc1F)c1cccnc1,0.25,0.27,0.32,0.78,,,,
CCCc1nc(CC)c(C(=O)CCN(C(=O)c2ccncc2)c2cccnc2)n1Cc1ccc(-c2ccccc2S(=O)(=O)NC(=O)OCCC(C)C)cc1F,1,0.4,0.7,1.4,,,,
CCCc1nc(CC)c(C(=O)CCN(C(=O)c2cccnc2)c2cccnc2)n1Cc1ccc(-c2ccccc2S(=O)(=O)NC(=O)OCCC(C)C)cc1,1,,0.3,3.3,,,,
CCCCOC(=O)NS(=O)(=O)c1ccccc1-c1ccc(Cn2c(CCC)nc(CC)c2C(=O)CCN(C(=O)c2ccccc2)c2ccccc2)c(F)c1,0.18,1.57,0.25,0.7,,,,
CCCCOC(=O)NS(=O)(=O)c1ccccc1-c1ccc(Cn2c(CCC)nc(CC)c2C(C)=O)c(F)c1,1,,1,1,0.09,10,111,
CCCc1nc(CC)c(C(=O)OC)n1Cc1ccc(-c2ccccc2S(=O)(=O)NC(=O)OCCC(C)C)cc1F,3,,1,,0.1,40,,3
CCCc1nc(CC)c(C(=O)CCN(C(=O)c2ccncc2)c2ccccc2)n1Cc1ccc(-c2ccccc2S(=O)(=O)NC(=O)OCCC(C)C)cc1F,0.1,< 3,0.4,0.25,,,,
CCCCOC(=O)NS(=O)(=O)c1ccccc1-c1ccc(Cn2c(CCC)nc(CC)c2C(=O)CCN(CCCC)C(=O)c2ccccc2)c(F)c1,10,,0.3,33,,,,
CCCc1nc(CC)c(C(=O)CCN(C(=O)c2cccnc2)c2cccnc2)n1Cc1ccc(-c2ccccc2S(=O)(=O)NC(=O)OCCC(C)C)cc1F,0.22,0.26,0.5,0.44,,,,
CCCc1nc(CC)c(C(=O)CCN(C(=O)CC)c2cccnc2)n1Cc1ccc(-c2ccccc2S(=O)(=O)NC(=O)OCCC(C)C)cc1F,0.49,0.26,0.45,1.09,,,,
CCCc1nc(CC)c(C(=O)CCN(C(=O)c2ccccc2)c2ccccc2)n1Cc1ccc(-c2ccccc2S(=O)(=O)NC(=O)OCCC(C)C)cc1F,0.06,,0.1,,,,,
CCCc1nc(CC)c(C(=O)CCN(C(C)=O)c2cccnc2)n1Cc1ccc(-c2ccccc2S(=O)(=O)NC(=O)OCCC(C)C)cc1F,3,,0.4,7.5,,,,
CCCC(=O)N(CCC(=O)c1c(CC)nc(CCC)n1Cc1ccc(-c2ccccc2S(=O)(=O)NC(=O)OCCC(C)C)cc1)c1cccnc1,1,,0.4,2.5,,,,
CCCCOC(=O)NS(=O)(=O)c1ccccc1-c1ccc(Cn2c(CCC)nc(CC)c2C(=O)OC)c(Cl)c1,,,3,231,0.16,37,,2.3
CCCc1nc(CC)c(C(=O)CCN(C(=O)C(C)C)c2cccnc2)n1Cc1ccc(-c2ccccc2S(=O)(=O)NC(=O)OCCC(C)C)cc1F,1,,0.3,3.3,,,,
CCCc1nc(CC)c(C(=O)CCN(C(=O)c2cccnc2)c2ccccn2)n1Cc1ccc(-c2ccccc2S(=O)(=O)NC(=O)OCCC(C)C)cc1F,0.16,0.9,0.52,0.31,,,,
